# Only some compounds are listed: those with a hit (about 3.5% of all), similar ones and a draw of the others.
# Yeast life ext – extends the lifespan of yeast. S. cerevisiae growth with nicotinamide, OD615; deaD strain in restrictive glucose medium. inhibition of the nicotinamide effect, % at 10 µM. hit rate 0.68% among 130,000. AID 775;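 active means inhibition above a set limit, placed 3 SD over the median of all compounds, cut at about 26% in these data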;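 further: 0% = nicotinamide-treated wells and 100% = cells grown without nicotinamide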
#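 Assay system: DeaD-strain S. cerevisiae. Medium: CSMM-D glucose medium, restrictive. Reagent: nicotinamide, 1.5 mM, co-present with compound. Compound: 10 µM single point, 0.25% DMSO. Schedule: culture preincubation 4 h, compound exposure 48 h, both 30 °C. Detection: absorbance at 615 nm.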
# RAM inhibit – inhibitors of the yeast RAM network | S. cerevisiae dse1pr::URA3 reporter, 5-FOA growth OD615, 2 d; analog-sensitive cbk1-as2 kinase mutant strain | inhibition, % at 50 µM | hit rate 1.8% among 190,000 | AID 868;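 active means inhibition above a set limit, 3 SD over mean compound inhibition, cut at about 8.4% in these data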;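 further: 0% = DMSO-only wells with no growth and 100% = 10 µM 1-NA-PP1 full growth; inhibition rescues growth on 5-FOA so higher OD means more RAM inhibition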
# BB579 growth dn – chemicals that inhibit yeast BB579 growth in restrictive medium (lifespan-shortening candidates). S. cerevisiae BB579 growth, OD615, 48 h. inhibition, % at 10 µM. hit rate 0.51% among 140,000. AID 804;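 active means inhibition above a set limit, 3 SD over the mean compound inhibition, cut at about 44% in these data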
#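 controls = amphotericin B 10 µg/mL, positive | assay system = DeaD yeast strain BB579 | schedule = 48 h compound exposure at 30 °C after 4 h preincubation | detection = OD615 turbidity measurement | medium = restrictive CSMM-D medium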
# MT stabilize HCS – stabilizes microtubules in HeLa cells. HeLa tubulin immunostaining HCS, 24 h; share of cells brighter than vehicle mean+2SD. % tubulin-high responders, % at 10 µM. hit rate 0.83% among 200,000. AID 2205;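 active means plate Z-score above 3 for both tubulin-high and condensed-nucleus cell shares, with cell loss under 80%, at 10 µM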;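 further: anti alpha tubulin signal scored within the nucleus-defined area of each cell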
# b-catenin transl – modulators of beta-catenin nuclear translocation; AID 1665; nuclear translocation activity, % at 5 µM; HeLa beta-catenin nuclear translocation, immunofluorescence imaging; hit rate 0.3% among 190,000;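 active means nuclear translocation activity above 50% at 5 µM, with a well cell count of 50 or more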;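 further: per-cell ratio of nuclear to cytoplasmic median beta-catenin stain intensity; plate controls were DMSO negative control for no effect and GSK-3 inhibitor IX positive control for full effect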
#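 test system = HeLa cells, endogenous beta-catenin | dosing = single 5 µM dose plus 0.02–20 µM confirmation series | times = compound treatment 24 h, 37°C, 5% CO2 | technique = beta-catenin immunofluorescence imaging with DAPI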
# HMGR II inh – E. faecalis class II HMG-CoA reductase inhibition; purified E. faecalis HMGR, NADPH absorbance 340 nm kinetic; inhibition, % at 10 µM; hit rate 0.41% among 190,000;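 active means inhibition above a set limit, the median over all tested compounds plus 3 SD, cut at about 9.5% in these data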;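 further: enzyme runs in reverse so mevalonate oxidation gives rising NADPH absorbance; 0% = complete reaction with DMSO and 100% = background rate lacking mevalonate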
# * marks the source's active call; other numbers are inactive results; . = no result shown.
SMILES,Yeast life ext,RAM inhibit,BB579 growth dn,MT stabilize HCS,b-catenin transl,HMGR II inh
COc1ccccc1OCCn1cc(C(=O)c2ccco2)c2ccccc21,-23,8.8*,-9,4,1,4
CCCOc1ccc(-c2nc(C#N)c(N3CCc4ccccc4C3)o2)cc1,-7,11*,-35,2,1,0
CC(/C=N/NC(=O)CSc1nc2ccccc2n1C)=C\c1ccco1,-7,2,-59,17*,25,-1
CSc1ncccc1C(=O)OCC(=O)Nc1cc(C(F)(F)F)ccc1N1CCOCC1,-18,0,-71,3,-2,8
COc1cc(C(=O)NC(=S)NNC(=O)c2cnccn2)cc(OC)c1OC,9,0,88*,2,-1,0
NS(=O)(=O)c1ccc(CNC(=S)Nc2ccc(Cl)c(Cl)c2)cc1,.,2,.,3,-1,-3
Cc1ccc(CCC(=O)Nc2ncc(Cc3cccc(Cl)c3Cl)s2)o1,4,3,-44,7,100*,2
O=C(Nc1c(C(=O)O)[nH]c2ccc(F)cc12)c1cccc(C(F)(F)F)c1,.,.,.,.,0,.
Cc1ccccc1C(=O)N1CCN(c2ccccn2)CC1,.,2,-33,3,-6,4
CC(=O)Nc1ccc(C(=O)OCC(=O)c2cccc([N+](=O)[O-])c2)cc1,-3,2,-47,4,0,-3
O=C(N=Nc1ccc(NOC(=O)c2ccccc2Br)cc1)c1ccccc1O,.,11*,.,3,2,0
C/C(=N\NC(=O)c1cccnc1)c1ccc(OC2OCCOC2Oc2ccc(/C(C)=N/NC(=O)c3cccnc3)cc2)cc1 (stereo not drawn),.,2,.,6,1,-2
COC(=O)c1cc(Cl)c(NC(=O)/C=C/c2ccc(OC)cc2)cc1OC,-3,0,-60,26*,8,1
O=c1[nH]c(CN2CCN(c3ccc(O)cc3)CC2)nc2scc(-c3ccc(Cl)cc3)c12,.,0,.,21*,7,0
O=C(OCc1ccc([N+](=O)[O-])cc1)C1CCN(S(=O)(=O)c2ccccc2)CC1,0,9.1*,-28,2,-2,0
OCCC1CN(Cc2nc3ccccc3[nH]2)CCN1C1CCCC1 (stereo not drawn),.,1,.,4,0,-4
COc1cc2c(C(=O)N3CCN(c4ccccc4)CC3)c(C)oc2cc1Br,-7,0,-11,26*,-2,-2
CC1(C)CC(=NOC(=O)c2ccccc2)CC(C)(C)N1O,-6,0,74*,2,-1,-1
COC(=O)c1ccccc1NC(=S)NC(=O)COc1ccccc1Cl,-23,4,-17,2,-1,.
CCc1ccc(Nc2ncc3c(n2)CC(C)(C)CC3=O)cc1,.,.,.,.,0,.
CC1(C)Nc2ccc(O)cc2-c2c1ssc2=S,-6,2,-23,4,-4,3
O=C(O)c1cc(-c2cccs2)nn1-c1cccc(Cl)c1,.,0,.,5,-3,-4
Cn1c(=O)c(=O)n(C)c2cc(S(=O)(=O)N3CC(=O)N(CCc4ccccc4)C(=O)C3)ccc21,.,.,.,.,3,.
CC(C)CCn1c(=O)c(C(=O)N/N=C/c2cccc(F)c2)c(O)c2ccccc21,38*,0,13,7,.,-3
COc1ccc([N+](=O)[O-])cc1N(CC(=O)Nc1ccccc1C(=O)NC(C)C)S(C)(=O)=O,.,3,.,2,0,-1
SMILES,Yeast life ext,RAM inhibit,BB579 growth dn,MT stabilize HCS,b-catenin transl,HMGR II inh
COC(=O)c1c(O)c2ccccc2[nH]c1=O,41*,0,-24,3,-2,-2
Cc1ccc2[nH]c3c(c2c1)CC/C(=C/c1ccccc1)C3=O,81*,4,-86,4,1,-1
COC(=O)c1c(-c2c(Cl)cccc2Cl)noc1NC(=O)NN1CCCCC1,.,.,.,.,1,.
O=C(CSc1nnnn1-c1cccc2ccccc12)NC(C(=O)O)(c1ccccc1)c1ccccc1,.,8.8*,.,2,-3,1
COC(=O)c1ccccc1NC(=O)Cn1c(-c2nonc2N)nc2ccccc21,8,4,-64,19*,27,-3
COc1cccc(-c2cc(C(F)(F)F)nc(NCc3ccco3)n2)c1,-9,8.9*,-72,11,-2,-4
COc1ccc(Nc2nnc(C)c(=O)[nH]2)c(OC)c1,.,.,.,.,1,.
CCOC(=O)C1=C(N)n2c(s/c(=C\c3ccco3)c2=O)=C(C(=O)OC(C)C)C1c1ccco1 (stereo not drawn),1,2,-25,5,2,-4
O=C(CCN1C(=O)c2ccccc2C1=O)Nc1ccc(-c2nc3ccccc3s2)cc1,1,8.9*,-21,6,-3,-3
CC(=O)c1c(C)n(C)c2ccc(OC(=O)c3ccc([N+](=O)[O-])cc3)cc12,.,5,.,1,0,-1
Nc1nc2ccccc2nc1N,-1,0,-8,3,-2,-3
CCC(C)(C)NC(=O)c1ccc(Sc2nncn2C)c([N+](=O)[O-])c1,-2,1,-25,1,-1,-1
CCOC(=O)c1c(C)oc2c1c(C(c1cccnc1)N1CCOCC1)c(O)c1ccccc12 (stereo not drawn),40*,-1,-16,5,-6,3
COc1ccc(CN(C(=O)c2ccco2)c2ccccc2)cc1,.,1,-39,3,-1,-5
Cc1cc2nc(-c3ccc(SCc4ccc(C(=O)O)cc4)nc3)[nH]c2cc1C,.,7,.,18*,12,-3
COc1ccc(NC(=O)/C(C#N)=C\c2cc(C)n(-c3ccc4c(c3)OCO4)c2C)cc1,2,3,-73,24*,.,0
COc1ccc(/C=N/NC(=O)c2[nH]c3ccc(Br)cc3c2-c2ccccc2)cc1,-1,3,-32,14*,42,-11
O=C(c1cccc([N+](=O)[O-])c1)N1CCN(c2cccc(Cl)c2)CC1,26,1,-35,27*,14,-6
COc1cc2c(cc1NC(=O)c1cccc(Br)c1)CCCC2,4,9.3*,-44,4,-3,0
O=C(N/N=C/c1ccc(-c2ccccc2Cl)o1)c1ccccc1,.,3,.,32*,.,-5
C#CCNC(=O)C1CCN(c2ccc(S(=O)(=O)N3CCOCC3)cc2Cl)CC1,.,4,.,3,-1,-1
COc1cccc(-c2cc(C(=O)N3CC4(C)CC3CC(C)(C)C4)no2)c1 (stereo not drawn),1,10*,-72,4,-3,-5
CCOc1ncccc1C(=O)NCc1ccccc1,-3,3,-14,3,.,-5
CC1c2[nH]c3ccccc3c2CCN1C(=O)Nc1ccccc1 (stereo not drawn),.,0,-24,43*,5,-5
CCOc1ccc(C/C(O)=C2\C(=O)CC(C)(C)CC2=NCC(=O)O)cc1OCC,.,2,.,6,-1,-4
O=C(C1=C[C@@H](c2ccc(Br)cc2)C[C@@H](OCc2ccc(CO)cc2)O1)N1CCOCC1,.,9.2*,.,4,-1,-4
C=CCNc1oc(-c2cccs2)nc1S(=O)(=O)c1ccccc1,.,0,.,5,-5,-1
O=c1cccc2n1Cc1cc3ccccc3nc1-2,-5,1,46*,3,-2,-1
N#C/C(=C\c1ccc(O)c([N+](=O)[O-])c1)C(=O)NCc1ccccc1,.,3,.,3,2,-8

# High-throughput results deposited in PubChem BioAssay by several laboratories.
